In brackets after ≈: the same amount, converted by molar mass. One block for each compound: values may come before it.
Key:
Type in all cases: functional
[1] = test system: Escherichia coli; assay: Inhibition of cell free transcription/translation by Escherichia coli s30 bacterial extract.
Outline: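 Coupled transcription/translation in E. coli S30 extract with pBest Luc plasmid (0.125 μg/μL stock), S30 premix and complete amino acid mix (1 mM each, 10× stock). 35 min at 37 °C, then luciferase read by luminescence. IC50 = concentration reducing luciferase activity to 50% of control; compounds HPLC-purified before IC50 determination.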

[2] = test system: Escherichia coli; assay: In vitro minimum inhibition concentration against Escherichia coli D21f2, LPS mutant; Range is from 25-50.
Outline: (§1)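 Broth microdilution in duplicate. Overnight culture added to compound in 2.5% DMSO in water; final inoculum about 10²–10³ CFU/well. Growth relative to no-compound control read as A595 after 20–24 h at 37 °C. MIC reported as a range: complete inhibition at the upper concentration, viable cells at the lower. Top concentration 100 μM.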

[3] = test system: Escherichia coli; assay: In vitro minimum inhibition concentration against Escherichia coli Ram195, pump mutant.; outline: as §1
[4] = test system: Escherichia coli; assay: In vitro minimum inhibition concentration against Escherichia coli K-12, wild type.; outline: as §1
[5] = test system: Escherichia coli; assay: In vitro minimum inhibition concentration against Escherichia coli KZM120, pump mutant.; outline: as §1
[6] = In vitro inhibition of translation in luciferase SP6 control plasmid
Outline: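 Luciferase mRNA transcribed from SP6 plasmid with SP6 RNA polymerase, then translated in E. coli S30 extract for linear templates with S30 premix and complete amino acid mix (1 mM each, 10× stock). 90 min at 37 °C; functional luciferase detected by luminescence. IC50 = concentration reducing luciferase activity to 50% of control.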

[7] = test system: Escherichia coli; assay: In vitro minimum inhibition concentration against Escherichia coli D21f2, LPS mutant; Range is from 12-25.; outline: as §1
[8] = test system: Escherichia coli; assay: In vitro minimum inhibition concentration against Escherichia coli D21f2, LPS mutant; Range is from 25-50; outline: as §1
[9] = test system: Escherichia coli; assay: In vitro minimum inhibition concentration against Escherichia coli Ram195, pump mutant; Range is from 50-100.; outline: as §1
[10] = test system: Escherichia coli; assay: In vitro minimum inhibition concentration against Escherichia coli KZM120, pump mutant; Range is from 50-100.; outline: as §1
[11] = test system: Escherichia coli; assay: In vitro minimum inhibition concentration against Escherichia coli K-12, wild type; Range is from 50-100.; outline: as §1

SMILES: NC(N)=NCCC[C@H]1COc2ccc(NC(=O)CCNC(=O)c3ccc4nc(O)c(O)nc4c3)cc2C(=O)NC[C@@H](N)C(=O)N[C@@H](Cc2ccc(N)cc2)C(=O)N1
- IC50 [1]: 3 µM

SMILES: NC(N)=NCCC[C@H]1COc2ccc(NC(=O)c3ccc4nc(O)c(O)nc4c3)cc2C(=O)NC[C@@H](N)C(=O)N[C@@H](Cc2cccnc2)C(=O)N1
- IC50 [1]: 50 µM

SMILES: NC(N)=NCCC[C@H]1COc2ccc(NS(=O)(=O)c3ccc4nc(O)c(O)nc4c3)cc2C(=O)NC[C@@H](N)C(=O)N[C@@H](Cc2ccc(N)cc2)C(=O)N1
- IC50 [1]: 62 µM

SMILES: NC(N)=NCCC[C@H]1COc2ccc(NC(=O)c3cc4nc(O)c(O)nc4cc3[N+](=O)[O-])cc2C(=O)NC[C@@H](N)C(=O)N[C@@H](Cc2ccc(N)cc2)C(=O)N1
- IC50 [1]: > 100 µM

SMILES: CN(CC(=O)Nc1ccc2c(c1)C(=O)NC[C@@H](N)C(=O)N[C@@H](Cc1ccc(N)cc1)C(=O)N[C@@H](CCCN=C(N)N)CO2)C(=O)c1ccc2nc(O)c(O)nc2c1
- IC50 [1]: > 100 µM

SMILES: NC(N)=NCCC[C@@H]1COc2ccc(NC(=O)c3ccc4nc(O)c(O)nc4c3)cc2C(=O)NC[C@@H](N)C(=O)N[C@H](Cc2cccnc2)C(=O)N1
- IC50 [1]: 20 µM

SMILES: NCCCC[C@H]1COc2ccc(NC(=O)c3ccc4nc(O)c(O)nc4c3)cc2C(=O)NC[C@@H](N)C(=O)N[C@@H](Cc2ccccc2)C(=O)N1
- MIC [7]: 25 µM (≈ 16.8 µg/mL)
- MIC [3]: > 100 µM
- MIC [4]: > 100 µM
- IC50 [1]: 40 µM
- MIC [5]: > 100 µM
- IC50 [6]: 50 µM

SMILES: NC(N)=NCCC[C@H]1COc2ccc(NC(=O)CCCCCNC(=O)c3ccc4nc(O)c(O)nc4c3)cc2C(=O)NC[C@@H](N)C(=O)N[C@@H](Cc2ccc(N)cc2)C(=O)N1
- IC50 [1]: 33 µM

SMILES: NC(N)=NCCC[C@H]1COc2ccc(NC(=O)CCCNC(=O)c3ccc4nc(O)c(O)nc4c3)cc2C(=O)NC[C@@H](N)C(=O)N[C@@H](Cc2ccc(N)cc2)C(=O)N1
- IC50 [1]: 75 µM

SMILES: Cc1cc2nc(O)c(O)nc2cc1S(=O)(=O)Nc1ccc2c(c1)C(=O)NC[C@@H](N)C(=O)N[C@@H](Cc1ccc(N)cc1)C(=O)N[C@@H](CCCN=C(N)N)CO2
- IC50 [1]: 2 µM

SMILES: NC[C@H]1O[C@H](O[C@H]2[C@H](O)[C@@H](O[C@H]3O[C@H](CO)[C@@H](O)[C@H](N)[C@H]3O)[C@H](N)C[C@@H]2N)[C@H](O)[C@@H](O)[C@@H]1O [KANAMYCIN]
- IC50 [1]: 0.04 µM
- IC50 [6]: 0.08 µM

Other lines, results leading:

- IC50 [1]: 50 µM
SMILES: NC(N)=NCCC[C@H]1COc2ccc(NC(=O)CNC(=O)c3ccc4nc(O)c(O)nc4c3)cc2C(=O)NC[C@@H](N)C(=O)N[C@@H](Cc2ccc(N)cc2)C(=O)N1

- MIC [2]: 50 µM (≈ 35.7 µg/mL)
- MIC [3]: > 100 µM
- MIC [4]: > 100 µM
- IC50 [1]: 25 µM
- MIC [5]: > 100 µM
- IC50 [6]: 50 µM
SMILES: NC(N)=NCCC[C@H]1COc2ccc(NC(=O)c3ccc4nc(O)c(O)nc4c3)cc2C(=O)NC[C@@H](N)C(=O)N[C@@H](Cc2ccc(O)cc2)C(=O)N1

- MIC [7]: 25 µM (≈ 17.8 µg/mL)
- MIC [3]: > 100 µM
- MIC [4]: > 100 µM
- IC50 [1]: 17 µM
- MIC [5]: > 100 µM
- IC50 [6]: 25 µM
SMILES: NC(N)=NCCC[C@@H]1COc2ccc(NC(=O)c3ccc4nc(O)c(O)nc4c3)cc2C(=O)NC[C@H](N)C(=O)N[C@H](Cc2ccc(N)cc2)C(=O)N1

- MIC [3]: > 100 µM
- MIC [4]: > 100 µM
- IC50 [1]: 16 µM
- MIC [8]: 50 µM (≈ 35.7 µg/mL)
- MIC [5]: > 100 µM
- IC50 [6]: 13 µM
SMILES: NC(N)=NCCC[C@H]1COc2ccc(NC(=O)c3ccc4nc(O)c(O)nc4c3)cc2C(=O)NC[C@@H](N)C(=O)N[C@@H](Cc2ccc(N)cc2)C(=O)N1

- MIC [2]: 50 µM (≈ 34.9 µg/mL)
- MIC [9]: 100 µM (≈ 69.9 µg/mL)
- MIC [10]: 100 µM (≈ 69.9 µg/mL)
- IC50 [1]: 12 µM
- MIC [11]: 100 µM (≈ 69.9 µg/mL)
SMILES: NC(N)=NCCC[C@@H]1COc2ccc(NC(=O)c3ccc4nc(O)c(O)nc4c3)cc2C(=O)NC[C@H](N)C(=O)N[C@H](Cc2ccccc2)C(=O)N1

- IC50 [1]: > 100 µM
SMILES: Cc1nc2ccc(C(=O)Nc3ccc4c(c3)C(=O)NC[C@@H](N)C(=O)N[C@@H](Cc3ccc(N)cc3)C(=O)N[C@@H](CCCN=C(N)N)CO4)cc2nc1C

- IC50 [1]: > 100 µM
SMILES: Cn1c(=O)c(=O)n(C)c2cc(C(=O)Nc3ccc4c(c3)C(=O)NC[C@@H](N)C(=O)N[C@@H](Cc3ccc(N)cc3)C(=O)N[C@@H](CCCN=C(N)N)CO4)ccc21

- IC50 [1]: > 100 µM
SMILES: NC(N)=NCCC[C@H]1COc2ccc(NC(=O)c3ccc4ccccc4n3)cc2C(=O)NC[C@@H](N)C(=O)N[C@@H](Cc2ccc(N)cc2)C(=O)N1

- MIC [7]: 25 µM (≈ 17.9 µg/mL)
- MIC [3]: > 100 µM
- MIC [4]: > 100 µM
- IC50 [1]: 15 µM
- MIC [5]: > 100 µM
- IC50 [6]: 35 µM
SMILES: NC(N)=NCCC[C@@H]1COc2ccc(NC(=O)c3ccc4nc(O)c(O)nc4c3)cc2C(=O)NC[C@H](N)C(=O)N[C@H](Cc2ccc(O)cc2)C(=O)N1

- IC50 [1]: > 100 µM
SMILES: NC(N)=NCCC[C@H]1COc2ccc(NC(=O)c3ccc4cccnc4c3)cc2C(=O)NC[C@@H](N)C(=O)N[C@@H](Cc2ccc(N)cc2)C(=O)N1

- IC50 [1]: > 100 µM
SMILES: NC(N)=NCCC[C@H]1COc2ccc(NC(=O)c3ccc4ccccc4c3)cc2C(=O)NC[C@@H](N)C(=O)N[C@@H](Cc2ccc(N)cc2)C(=O)N1

From ChEMBL document CHEMBL1135529, “New inhibitors of bacterial protein synthesis from a combinatorial library of macrocycles” (J Med Chem, 2002)
